Compound activity as filed in PubChem.
An excerpt weighted towards active compounds, which were near 2.1% of everything screened.
CXCR6 inh: CXCR6 (human) receptor inhibition. CHO-K1 PathHunter CXCR6 beta-arrestin, luminescence. inhibition, % at 20 µM. 0.36% of 360,000 active. AID 602244; in the data active = inhibition above about 34%, passing the limit was not always enough;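 also: antagonist mode with CXCL16 agonist at 10 nM final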
CCR6 antagonist: blocks CCL20-driven beta-arrestin recruitment at human CCR6 | 0.49% of 340,000 active | inhibition, % at 20 µM | CHO-K1 CCR6 PathHunter beta-arrestin, luminescence, CCL20-stimulated;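 active = compounds whose inhibition of the agonist-driven luminescence signal at 20 µM reaches about 50%, limit read from the data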;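 also: cells stimulated with CCL20 at 14 nM final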
APJ antagonist: blocks the human apelin receptor APJ. P35414. CHO-K1 APJ beta-arrestin complementation, luminescence. inhibition, % at 20 µM. 0.32% of 330,000 active. AID 2521;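 active = inhibition above about 40% at 20 µM, limit read from the data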;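 also: cells challenged with 10 nM apelin-13 agonist together with compound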
EBI2 antag: EBI2 (human) antagonism; 0.81% of 360,000 active; P32249; inhibition, % at 5 µM; EBI2 beta-arrestin recruitment, luminescence, 7a,25-OHC stimulated; in the data active = inhibition above about 38%;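 also: enzyme fragment complementation signal reports receptor beta-arrestin coupling in cells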
Target sequence (P32249 whole entry, looked up, the tested form may be a part): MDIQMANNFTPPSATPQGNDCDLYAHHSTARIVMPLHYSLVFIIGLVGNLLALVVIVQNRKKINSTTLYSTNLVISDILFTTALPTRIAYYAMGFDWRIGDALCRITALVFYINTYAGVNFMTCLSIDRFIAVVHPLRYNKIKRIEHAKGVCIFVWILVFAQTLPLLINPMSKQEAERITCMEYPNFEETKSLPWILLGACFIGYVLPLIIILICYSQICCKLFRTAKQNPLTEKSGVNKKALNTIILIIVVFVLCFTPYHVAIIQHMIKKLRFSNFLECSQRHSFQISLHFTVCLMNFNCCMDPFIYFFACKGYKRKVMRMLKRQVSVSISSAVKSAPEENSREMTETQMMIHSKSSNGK
APJ agonist: agonists of human APJ apelin receptor; P35414; CHO-K1 APJ PathHunter beta-arrestin, luminescence; 0% DMSO wells, 100% apelin; activation, % at 20 µM; 0.11% of 330,000 active;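 active = activation more than six SD over the plate average, tested at 20 µM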
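Material: CHO-K1 APJ beta-arrestin complementation cell line; Input: cell density 1000 per well; Incubation: compound stimulation 90 min at 25 °C, detection 60 min; Signal: luminescence from split beta-galactosidase complementation, Galacton Star/Emerald II substrate; Controls: DMSO-only wells as negative, 10 nM Apelin-13 as positive control.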
m5-HT2A agonist: activates the mouse 5-HT2A serotonin receptor. CHO-K1 mHTR2A beta-arrestin complementation, luminescence; percent of 30 µM serotonin response. activation, % at 7.6 µM. 0.66% of 360,000 active. AID 624169;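 active = activation above a run cutoff, the mean activation of all tested compounds plus 3 SD, cut at about 14% in these data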
EBI2 antag conf: EBI2 (human) antagonism, single concentration confirmation; shares compounds with EBI2 antag; EBI2 beta-arrestin luminescence, 7a,25-OHC antagonism; inhibition, % at 5 µM; 29% of 2,400 active;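 active = inhibition of at least 50%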
EBI2 agonist: activates EBI2, counter-screen for EBI2 antagonists | shares compounds with EBI2 antag | EBI2-expressing cells, agonist mode, luminescence, 60 min; 0% vehicle, 100% 7α,25-dihydroxycholesterol control | activation, % at 5 µM | 2,400 tested, under 10 active | AID 652000;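 active = activation of at least 50%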
bGal cs: beta-galactosidase inhibition counter-screen | shares compounds with EBI2 antag | purified beta-galactosidase, luminescent Galacton Star, 15 min | inhibition, % at 5 µM | 1% of 2,400 active;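 active = replicate-average signal at least 3 plate SD below neutral wells, shown as high inhibition, flagging enzyme-inhibiting false positives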;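 also: higher means stronger loss of beta-gal luminescence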
Hits are given with their value; . = inactive; / = not tested or not shown.

SMILES	CXCR6 inh	CCR6 antagonist	APJ antagonist	EBI2 antag	APJ agonist	m5-HT2A agonist	EBI2 antag conf	EBI2 agonist	bGal cs
COc1ccc2cc(C(C)C(=O)O)ccc2c1 (stereo unspecified)	.	.	.	.	.	.	/	/	/
CC1(C)C(c2ccccc2)=NC(c2ccccc2)N1O (stereo unspecified)	.	.	.	.	.	.	/	/	/
CCOc1ccc(NC(=S)Nc2ccc(OCC)cc2)cc1	.	.	.	80.2	.	.	61.8	.	.
O=C(NCC(c1ccco1)N1CCc2ccccc2C1)c1ccccc1 (stereo unspecified)	.	.	.	.	.	.	/	/	/
CCOC(=O)N1CCN(C(=O)c2ccc(OC)cc2)CC1	.	.	.	.	.	.	/	/	/
COc1ccc(NC(=O)Cn2c(-c3ccccc3)cc(C(C)=O)c2C)c(OC)c1	.	.	.	.	.	.	/	/	/
O=C(c1cc2cc(F)ccc2[nH]1)N1CCC(Cc2ccccc2)CC1	.	.	.	87.5	.	.	63.2	.	.
C(=N\Nc1cc(N2CCCCC2)ncn1)/c1ccco1	.	.	.	.	.	.	/	/	/
O=C(Cn1nc(C(=O)O)c2ccccc2c1=O)c1c[nH]c2ccccc12	.	.	.	77	.	.	69	.	.
CCc1ccc(NC(=O)c2ccc3c(c2)C(=O)N(CCOC)C3Nc2ccc(CC)cc2)cc1 (stereo unspecified)	.	.	.	65	.	.	62	.	.
Cc1nc(N2CCCCC2C)c2c(C)c(C(=O)Nc3cccc(C(F)(F)F)c3)sc2n1 (stereo unspecified)	.	.	.	76	.	.	.	.	.
COc1ccc(-c2cn(Cc3cccc(OC)c3)nn2)cc1	.	.	.	43	.	.	.	.	.
O=C(NC1CCCC1)C1C(c2ccccc2)=Nc2ccccc2N1C(=O)c1cc(Cl)cc(Cl)c1 (stereo unspecified)	/	/	/	.	/	.	/	/	/
CCC(C)NC(=O)CSc1n[nH]c(-c2cc(Cl)ccc2OC)n1 (stereo unspecified)	.	.	.	.	.	.	/	/	/
CC(C)c1ccc(NC(=S)Nc2cccc3ccccc23)cc1	.	.	.	44	.	.	.	.	.
COCCN1C(=O)c2cc(C(=O)Nc3ccc(C)c(F)c3)ccc2C1Nc1ccc(C)c(F)c1 (stereo unspecified)	.	.	.	86	.	.	65	.	.
O=C1C=C(c2cccc(Cl)c2)C[C@@H](c2ccc(Cl)cc2)C1	.	.	.	53	.	.	.	.	.
COc1ccccc1-c1csc(C(O)c2ccc(F)cc2)n1 (stereo unspecified)	.	/	/	.	/	.	/	/	/
COc1cc(OC)nc(C(NC(=O)C2CCN(Cc3ccc(Oc4ccccc4)cc3)CC2)c2ccccc2C)n1 (stereo unspecified)	.	/	/	53	/	.	.	.	.
COc1ccc(-c2ccc(CN3C(C(C)C)C(=O)N(Cc4cn(CC5CCCCC5)nn4)CCS3(=O)=O)cc2)cc1OC (stereo unspecified)	.	/	/	44	/	.	.	.	.
Cc1[nH]c2ccc(C(=O)N3CCN(c4ccc(F)cc4)CC3)cc2c1C	.	.	.	78	.	.	72	.	.
O=C(COC(=O)/C=C/c1cccs1)NC(c1ccccc1)c1ccccc1	.	.	.	61.6	.	.	.	.	.
Cc1cccc(C(=O)NCCCNC(=O)c2ccc(C)nc2)c1	.	.	.	.	.	.	/	/	/
c1ccc(Cn2cc(CNc3ccccc3)nn2)cc1	.	.	.	49	.	.	.	.	.
CCOc1ccc(NC(=S)Nc2cccc3ccccc23)cc1	.	.	.	56	.	.	.	.	.
SMILES	CXCR6 inh	CCR6 antagonist	APJ antagonist	EBI2 antag	APJ agonist	m5-HT2A agonist	EBI2 antag conf	EBI2 agonist	bGal cs
CN1CCN(C(=O)/C=C/c2ccc3c(c2)OCO3)CC1	.	.	.	.	.	.	/	/	/
Cc1nc(-c2ccc(S(=O)(=O)Nc3cc(S(=O)(=O)N(C)C)ccc3C)s2)cs1	.	.	.	.	.	.	/	/	/
COc1ccc2nc(SCC(=O)NCc3ccccc3)[nH]c2c1	.	.	.	.	.	.	/	/	/
COCCCN(Cc1ccco1)C(=O)Cn1ncc2c(=O)oc3ccc(C)cc3c21	.	.	.	55	.	.	.	.	.
Cc1ccc(N/C=C(\C#N)c2ccc(OCCCF)cc2)cc1	.	.	.	81	.	.	52	.	.
Cc1[nH]c(-c2ccc(F)cc2)cc1C(=O)N1CCN(c2ccc(Cl)cc2)CC1	.	.	.	73	.	.	.	.	.
O=C(c1ccccc1)c1sc(Nc2ccc3c(c2)OCO3)nc1-c1ccccc1	.	/	/	49.5	/	.	.	.	.
CCOC(=O)N1CCN(C(=O)c2cccc(F)c2)CC1	.	.	.	.	.	.	/	/	/
CC1CCCCN1C(=S)Nc1ccc(OC(F)F)cc1 (stereo unspecified)	.	.	.	50	.	.	.	.	.
Cc1ccc(NC(=S)Nc2cccc3ccccc23)cc1	.	.	.	.	.	.	/	/	/
Cc1ccc(Nc2nnc(SC(C)C(=O)NCC3CCCO3)s2)cc1C (stereo unspecified)	.	.	.	46	.	.	.	.	.
COc1ccc(-n2c(Cc3cccn3C)nnc2SCC(=O)N2CCCc3ccccc32)cc1	.	.	.	37.7	.	.	.	.	.
COc1cccc(NC(=O)CNC(=O)N2CC(=O)Nc3ccccc32)c1	.	.	.	.	.	.	/	/	/
CSc1ccc(C2=CC(=O)C[C@H](c3ccc(Cl)cc3)C2)cc1	.	.	.	67	.	.	52	.	.
